Test results: ChEMBL document CHEMBL3745620, “Design and Synthesis of DiselenoBisBenzamides (DISeBAs) as Nucleocapsid Protein 7 (NCp7) Inhibitors with anti-HIV Activity” (J Med Chem, 2015)
The source made the active and inactive calls. The calls are words filed in the database; no cut-off is given here.

How the values were obtained:
[1] = test system: Human immunodeficiency virus 1; assay: Antiviral activity against HIV1 3B infected in human MT4 cells assessed as protection against virus-induced cytopathic effect after 5 days by MTT assay; type: functional, organism-based; details: Human immunodeficiency virus 1, 3B, MT4, 120 h
Method in brief: (§1)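 MT-4 cells in RPMI 1640 with 10% heat-inactivated FCS, resuspended at 6 x 10^5 cells/ml. Compounds added at start in serial 5-fold dilutions, triplicate wells, to mock- and virus-infected cells (100-300 CCID50 per well). After 5 days, viability by MTT reduction (OD540). […] Mean ± SD, at least two experiments.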

[2] = Selectivity index, ratio of CC50 for human MT4 cells to EC50 for HIV-2 ROD; type: toxicity, cell-based; details: read-out: Ratio CC50/EC50
Method in brief: (§2)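 Compounds added at start in serial 5-fold dilutions, triplicate wells, to mock- and virus-infected cells (100-300 CCID50 per well). After 5 days, viability by MTT reduction (OD540). Mean ± SD, at least two experiments.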

[3] = test system: Human immunodeficiency virus 2; assay: Antiviral activity against HIV2 ROD infected in human MT4 cells assessed as protection against virus-induced cytopathic effect after 5 days by MTT assay; type: functional, organism-based; details: Human immunodeficiency virus 2, ISOLATE ROD, MT4, 120 h; method in brief: as §1
[4] = Cytotoxicity against human MT4 cells assessed as cell viability after 5 days by MTT assay; type: cell-based; method in brief: as §2
[5] = test system: Human immunodeficiency virus 1; assay: Antiviral activity against HIV1 3B infected in human MT4 cells assessed as inhibition of viral replication by measuring p24 Ag production at 2 ug/ml measured at 31 hrs post infection by ELISA; type: functional, organism-based
Method in brief: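 MT-4 cells infected with HIV-1 IIIB at m.o.i. 0.5, 1 h adsorption, then seeded at 45,000 cells/well at 37°C. Compound added at times from 0 to 25 h post-infection. Read-out was p24 in supernatant by ELISA at 31 h post-infection.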

[6] = Selectivity index, ratio of CC50 for human MT4 cells to EC50 for HIV1 3B; type: toxicity, cell-based; details: read-out: Ratio CC50/EC50; method in brief: as §2
HuT78 = assay: Inhibition of NCp7 of HIV1 3B persistently infected in HUT78 cells assessed as accumulation of unprocessed Gag polyprotein after 43 hrs by Western blot analysis; type: cell-based; details: Human immunodeficiency virus 1
Method in brief: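 Washed HuT-78(IIIB) cells (2x10^5 in 1 ml) treated with compound for 43 h at 37°C. Virions pelleted from clarified supernatant (36,670 g, 2 h, 4°C), lysed, run on SDS-PAGE and transferred to PVDF. Blot probed with mouse anti-p24 (1:5000), then HRP anti-mouse (1:2500), with chemiluminescent detection.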

[7] = test system: Human immunodeficiency virus 1; assay: Antiviral activity against HIV1 3B persistently infected in HUT78 cells assessed as reduction of p24 production after 43 hrs by ELISA; type: functional, organism-based; details: Human immunodeficiency virus 1, 3B, HuT78, 43 h
Method in brief: (§3)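 Chronically HIV-1 IIIB-infected HuT-78 cells washed four times in PBS to remove free virions and seeded at 2 × 10^5 cells/well with 7 serial 5-fold compound dilutions for 43 h at 37°C. Supernatant p24 measured by ELISA. Cytotoxicity was run in parallel by MTT plus microscopy. SI = CC50/EC50. Mean ± SD, ≥2 experiments.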

[8] = test system: Human immunodeficiency virus 1; assay: Antiviral activity against ritonavir-resistant HIV1 3B/RIT infected in human MT4 cells; type: functional, organism-based; details: Human immunodeficiency virus 1, 3B/RIT
Method in brief: (§4)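 MT-4 cells in RPMI 1640 with 10% heat-inactivated FCS were infected at the start of the experiment, with compound added across serial 5-fold dilutions in triplicate wells. Cells were seeded at 6 x 10^5 cells/ml. After 5 days, protection against virus-induced cytopathic effect was read by MTT reduction at OD540. […] Values are means ± SD of at least two experiments.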

[9] = test system: Human immunodeficiency virus 1; assay: Antiviral activity against ritonavir-resistant HIV1 B12 harboring […] L10I/I15V/I54V/L63P/V82A/I85V mutant infected in human MT4 cells; type: functional, organism-based; details: Human immunodeficiency virus 1, B12, MT4; method in brief: as §4
[10] = Antiviral activity against nevirapine-resistant SIV mac251 infected in human MT4 cells; type: functional, cell-based; details: Simian immunodeficiency virus; method in brief: as §4
[11] = Selectivity index, ratio of CC50 for human HUT78 cells to EC50 for HIV1 3B; type: toxicity, cell-based; details: read-out: Ratio CC50/EC50; method in brief: as §3
[12] = Cytotoxicity against human HUT78 cells assessed as reduction in cell viability after 5 days by MTT assay; type: cell-based
[13] = test system: Human immunodeficiency virus 1; assay: Antiviral activity against AZT-resistant HIV1 ADP/141 harboring reverse transcriptase D67N/K70R/T215F/K219Q mutant infected in human MT4 cells; type: functional, organism-based; details: Human immunodeficiency virus 1, ADP/141, MT4; method in brief: as §4
[14] = test system: Human immunodeficiency virus 1; assay: Antiviral activity against NRTI/NNRTI-resistant HIV1 L6 harboring reverse transcriptase V75I/F77L/K103N/F116Y/Q151M/M184V mutant infected in human MT4 cells; type: functional, organism-based; details: Human immunodeficiency virus 1, L6, MT4; method in brief: as §4
[15] = test system: Human immunodeficiency virus 1; assay: Antiviral activity against NNRTI-resistant HIV1 RES056 harboring reverse transcriptase K103N/181C double mutant infected in human MT4 cells; type: functional, organism-based; details: Human immunodeficiency virus 1, RES056, MT4; method in brief: as §4

Row | SMILES | EC50 [1] | selectivity ratio [2] | EC50 [3] | CC50 at 120 h [4] | inhibition [5] | selectivity ratio [6] | inhibition (HuT78) | EC50 [7] | EC50 [8] | EC50 [9] | EC50 [10] | selectivity ratio [11] | CC50 at 120 h [12] | EC50 [13] | EC50 [14] | EC50 [15]
1 | COC(=O)[C@@H]1CCCN1C(=O)c1ccccc1[Se][Se]c1ccccc1C(=O)N1CCC[C@H]1C(=O)OC | ≥ 4.32 µM | 2 | 4.56 µM | 10.1 µM | Active | ≤ 2 | – | – | – | – | – | – | – | – | – | –
2 | CC(C)[C@H](NC(=O)c1ccccc1[Se][Se]c1ccccc1C(=O)N[C@H](C(=O)O)C(C)C)C(=O)O | 13.9 µM | 9 | 14.3 µM | 136 µM | Active | 10 | Dose-dependent effect | – | – | – | – | – | – | – | – | –
3 | CC(C)c1nc(CN(C)C(=O)N[C@H](C(=O)N[C@@H](Cc2ccccc2)C[C@H](O)[C@H](Cc2ccccc2)NC(=O)OCc2cncs2)C(C)C)cs1 [RITONAVIR] | 0.09 µM | – | 0.14 µM | – | Active | – | Dose-dependent effect | 29 µM | 2.77 µM | 1.28 µM | 0.14 µM | – | – | – | – | –
4 | COC(=O)C[C@H](NC(=O)c1ccccc1[Se][Se]c1ccccc1C(=O)N[C@@H](CC(=O)OC)C(=O)OC)C(=O)OC | ≥ 3.17 µM | ≤ 3 | ≥ 2.75 µM | 9.74 µM | Active | ≤ 3 | – | – | – | – | – | – | – | – | – | –
5 | O=C(O)CNC(=O)c1ccccc1SSc1ccccc1C(=O)NCC(=O)O | > 58.1 µM | < 1 | > 58.1 µM | 58.1 µM | Active | < 1 | – | – | – | – | – | – | – | – | – | –
6 | NS(=O)(=O)c1ccc(NC(=O)c2ccccc2[Se][Se]c2ccccc2C(=O)Nc2ccc(S(N)(=O)=O)cc2)cc1 | 2.82 µM | 6 | 3.03 µM | 17.4 µM | Active | 6 | Dose-dependent effect | 8.25 µM | – | – | – | > 4 | > 35 µM | – | – | –
7 | CC1CNC(=O)c2ccccc2SSc2ccccc2C(=O)N1 (stereo unspecified) | – | – | – | – | – | – | Dose-dependent effect | > 7.5 µM | – | – | – | > 54 | > 7.5 µM | – | – | –
8 | CCOC(=O)CNC(=O)c1ccccc1[Se][Se]c1ccccc1C(=O)NCC(=O)OCC | 0.91 µM | 9 | 0.74 µM | 6.26 µM | Active | 7 | – | – | – | – | – | – | – | – | – | –
9 | NS(=O)(=O)c1ccc(OC(=O)c2ccccc2[Se][Se]c2ccccc2C(=O)Oc2ccc(S(N)(=O)=O)cc2)cc1 | > 18.6 µM | < 1 | > 18.6 µM | 18.6 µM | Active | < 1 | Dose-dependent effect | – | – | – | – | – | – | – | – | –
10 | O=C(O)[C@@H]1CCCN1C(=O)c1ccccc1[Se][Se]c1ccccc1C(=O)N1CCC[C@H]1C(=O)O | > 152 µM | < 1 | > 152 µM | 152 µM | Active | < 1 | Dose-dependent effect | – | – | – | – | – | – | – | – | –
11 | CC[C@H](C)[C@H](NC(=O)c1ccccc1[Se][Se]c1ccccc1C(=O)N[C@H](C(=O)OC)[C@@H](C)CC)C(=O)OC | 0.84 µM | ≤ 2 | ≥ 1.25 µM | 2.99 µM | Active | 4 | – | – | – | – | – | – | – | – | – | –
12 | NS(=O)(=O)c1ccc(NC(=O)c2ccccc2SSc2ccccc2C(=O)Nc2ccc(S(N)(=O)=O)cc2)cc1 | 3.04 µM | 30 | 0.56 µM | 10.5 µM | – | 6 | – | 2.66 µM | – | – | – | 6.9 | 18.4 µM | – | – | –
13 | CCOC(=O)CC[C@H](NC(=O)c1ccccc1[Se][Se]c1ccccc1C(=O)N[C@@H](CCC(=O)OCC)C(=O)OCC)C(=O)OCC | ≥ 0.67 µM | ≤ 4 | ≥ 0.72 µM | 2.8 µM | Active | ≤ 4 | – | – | – | – | – | – | – | – | – | –
14 | COC(=O)[C@H](C)NC(=O)c1ccccc1[Se][Se]c1ccccc1C(=O)N[C@@H](C)C(=O)OC | 3.17 µM | 8 | 1.94 µM | 15.8 µM | Active | 5 | – | – | – | – | – | – | – | – | – | –
15 | O=C(O)C[C@H](NC(=O)c1ccccc1[Se][Se]c1ccccc1C(=O)N[C@@H](CC(=O)O)C(=O)O)C(=O)O | > 151 µM | < 1 | > 151 µM | 151 µM | Active | < 1 | Dose-dependent effect | – | – | – | – | – | – | – | – | –
16 | Cc1cn([C@H]2C[C@H](N=[N+]=[N-])[C@@H](CO)O2)c(=O)[nH]c1=O [ZIDOVUDINE] | 0.01 µM | > 935 | 0.008 µM | > 7.48 µM | – | > 748 | Dose-dependent effect | – | – | – | – | – | – | 0.03 µM | > 7.48 µM | –
17 | NS(=O)(=O)c1ccc(NC(=O)c2cccnc2[Se][Se]c2ncccc2C(=O)Nc2ccc(S(N)(=O)=O)cc2)cc1 | 3.77 µM | ≤ 6 | ≥ 3.11 µM | 19.2 µM | Active | 5 | Dose-dependent effect | – | – | – | – | – | – | – | – | –
18 | C[C@H](NC(=O)c1ccccc1[Se][Se]c1ccccc1C(=O)N[C@@H](C)C(=O)O)C(=O)O | 10.3 µM | 26 | 5.38 µM | 138 µM | Active | 13 | Dose-dependent effect | – | – | – | – | – | – | – | – | –
19 | Cc1ccnc2c1NC(=O)c1cccnc1N2C1CC1 [NEVIRAPINE] | 0.28 µM | – | > 15 µM | > 15 µM | – | > 60 | – | 0.26 µM | – | – | > 15 µM | – | > 14 µM | – | > 15 µM | > 15 µM
